Compound activity as filed in PubChem.
A selection: hits, their analogues and other compounds. The true share with any hit is near 7.9%.
RORA act: activators of orphan receptor RORA, primary screen, cell-based, luminescence. CHO-K1 Gal4-RORA LBD luciferase reporter; percent increase over mock-subtracted basal signal. activation, % at 10 µM. 65,000 compounds, 1.5% hits. AID 560, 2006;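 active = activation above the mean of all tested compounds plus 3 SD, cut at about 49% in these data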;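 note: 0% = DMSO-treated RORA cells and 100% = added signal equal to DMSO minus mock-transfected cells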
JNK3 inh: JNK3 kinase activity inhibitors, primary screen, biochemical, human, purified enzyme | 60,000 compounds, 0.61% hits | HTS | inhibition, % at 8 µM; in the data active = inhibition above about 17%;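 note: 0% = DMSO and 100% = reference inhibitor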
D1 allo mod: D1 CRE-luciferase signal change, two-sided – cell-based, HEK293 D1, dopamine EC30, D1 allosteric modulator project, primary screen; 58,000 compounds, 5.9% hits; B-score at 10 µM; D(1A) dopamine receptor (Homo sapiens), P21728; dopamine EC30 potentiation; actives deviate in either direction;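 active = luminescence count or its row- and column-corrected plate score outside the 99.7% band of the plate's sample wells, on either side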
Target sequence (P21728 whole entry, looked up): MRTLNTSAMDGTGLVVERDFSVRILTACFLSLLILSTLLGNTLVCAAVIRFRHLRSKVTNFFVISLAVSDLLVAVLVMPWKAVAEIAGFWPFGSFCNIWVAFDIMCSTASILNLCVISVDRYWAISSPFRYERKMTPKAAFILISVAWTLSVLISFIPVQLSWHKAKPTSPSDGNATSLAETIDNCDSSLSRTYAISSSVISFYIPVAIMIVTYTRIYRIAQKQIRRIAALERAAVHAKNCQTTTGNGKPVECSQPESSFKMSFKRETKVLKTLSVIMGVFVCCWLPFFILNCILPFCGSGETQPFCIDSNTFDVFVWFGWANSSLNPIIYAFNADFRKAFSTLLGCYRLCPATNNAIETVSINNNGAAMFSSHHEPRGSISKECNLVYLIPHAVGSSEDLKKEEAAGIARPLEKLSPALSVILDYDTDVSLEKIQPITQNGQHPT
SF1 activator: activators of human SF-1, primary screen, cell-based, CHO-K1, Gal4-SF-1 LBD, luciferase luminescence; Steroidogenic factor 1 (Homo sapiens), Q13285; CHO-K1 Gal4-SF-1 LBD luciferase reporter; % increase over DMSO SF-1-specific signal; activation, % at 10 µM; 65,000 compounds, 1.9% hits; AID 522, 2006;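 active = activation above the mean activation of all tested compounds plus 3 SD, cut at about 50% in these data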
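Test system: CHO-K1 cells with Gal4–hSF-1 LBD chimera plus Gal4-driven luciferase; Input: 4,000 cells/well; Compound: 10 µM only; Times: 20 h compound treatment, 37 °C; Measured by: steady-glow luciferase luminescence, read after 15 min reagent incubation; Measure: percent activation versus DMSO; Control set: DMSO and mock-transfected background; Replicates: one test per compound.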
HEK293 NFkB inh: inhibitors of PMA/ionomycin-induced NF-kB reporter, primary screen, antigen receptor NF-kB inhibitor project, cell-based, HEK-293 luciferase reporter, luminescence | HEK-293 NF-kB luciferase reporter | 62,000 compounds, 0.21% hits | inhibition, % at 3 µM;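 active = inhibition above the mean of all tested compounds plus 3 SD, cut at about 40% in these data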;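 note: 0% = stimulated DMSO wells and 100% = 10 µM reference inhibitor 5653914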
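Material: HEK-293 cells with stable firefly luciferase reporter driven by four HIV NF-kB elements / Also added: PMA plus ionomycin mix as NF-kB-activating stimulus / Compound dosing: 3 µM once, 0.30% DMSO / Times: 1 h pretreatment, 16 h stimulation, 37 °C / Signal: luminescence / Evaluation: per-plate % inhibition versus controls / Benchmarks: DMSO and 10 µM reference inhibitor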
D1 mod confirm: D1 receptor positive allosteric modulators, retest, confirmation, cell-based, HEK293 D1, CRE-luciferase, duplicate; dopamine EC30 potentiation; stronger effect = higher value; 2,200 compounds, 88% hits; luminescence at 10 µM; shares compounds with D1 allo mod; AID 642, 2007;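 active = luminescence in either of two replicates above the same-plate mean plus 3 SD of the low-dose dopamine control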
D1 ag no DA: D1 receptor agonism without dopamine, confirmation, mechanism study for D1 allosteric modulator project, cell-based, HEK293 D1, CRE-luciferase, secondary assay 1 | shares compounds with D1 allo mod | luminescence, no dopamine; stronger effect = higher value | luminescence at 10 µM | 1,900 compounds, 0.8% hits; in the data active = luminescence above about 3900
Isoprot counter: counter-screen for D1 modulators: isoproterenol response in HEK293 cells | 2,200 compounds, 63% hits | HEK293 D1 CRE-luciferase, isoproterenol EC30 counter-screen | AID 647 | calls only at 10 µM | shares compounds with D1 allo mod;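 active = luminescence in either replicate above plate mean of wells with a partly effective reference agonist dose plus 3 SD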;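 note: isoproterenol raises cAMP through native beta-adrenoceptor Gs so signal bypasses D1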
* hit, by the source's call.

Results for CCCCOC(=O)CSc1nc2c(c(=O)[nH]c(=O)n2C)n1C/C=C(\C)Cl ?
RORA act: -13; JNK3 inh: 4; D1 allo mod: -0.49; SF1 activator: -3; HEK293 NFkB inh: 7

What do the screens show for `O=C1N2CCSC2=NC1(NS(=O)(=O)c1ccccc1)C(F)(F)F` (stereo not given)?
RORA act: 36; JNK3 inh: 6; D1 allo mod: 0.37; SF1 activator: 7; HEK293 NFkB inh: 4

Results for CCc1cccc2c(C#N)cn(CC(=O)NCCOC)c12 ?
RORA act: -10; JNK3 inh: 5; D1 allo mod: 3*; SF1 activator: -11; HEK293 NFkB inh: 11; D1 mod confirm: 4856; D1 ag no DA: 1524; Isoprot counter: inactive

Results for O=C(c1cccs1)N(Cc1ccccn1)Cc1ccco1 ?
RORA act: -12; JNK3 inh: -2; D1 allo mod: 10*; SF1 activator: 7; HEK293 NFkB inh: 4; D1 mod confirm: 13228*; D1 ag no DA: 1456; Isoprot counter: active

Results for CCOC(=O)Cn1nnnc1C(CC)N(Cc1cccs1)Cc1cc2ccc(OC)cc2[nH]c1=O (stereo not given) ?
RORA act: -5; JNK3 inh: 0; D1 allo mod: 3; SF1 activator: -13; HEK293 NFkB inh: 16

Results for O=C(CCC(=O)Nc1ccc(Oc2ccccc2)cc1)NCCO ?
RORA act: -11; JNK3 inh: 2; D1 allo mod: 0.33; SF1 activator: 15; HEK293 NFkB inh: -3

What do the screens show for `CN(Cc1cc2ccccc2[nH]c1=O)S(C)(=O)=O`?
RORA act: 11; JNK3 inh: 3; D1 allo mod: 0.11; SF1 activator: -3; HEK293 NFkB inh: 5

How did CSc1nc(NC(C)=O)nc(C)c1Cl do in these assays?
RORA act: -9; JNK3 inh: -8; SF1 activator: 4

Results for Cn1c2ccccc2c2cnn(CC(=O)N3CCN(c4ncccn4)CC3)c(=O)c21 ?
RORA act: -1; JNK3 inh: 1; D1 allo mod: -0.33; SF1 activator: 9; HEK293 NFkB inh: 16

How did N#Cc1c(-c2cccs2)cc(-c2ccccn2)nc1N do in these assays?
RORA act: -2; JNK3 inh: 7; D1 allo mod: 5.6*; SF1 activator: 11; HEK293 NFkB inh: 7; D1 mod confirm: 10756*; D1 ag no DA: 1560; Isoprot counter: active

Results for COc1cc2c(cc1OC)-c1nnc(-c3cccs3)n1C(C)(C)C2 ?
RORA act: -11; JNK3 inh: 1; D1 allo mod: -0.91; SF1 activator: 15; HEK293 NFkB inh: 26

What do the screens show for `O=C(CCCn1nnc(-c2cccnc2)n1)c1ccc(F)cc1`?
RORA act: -4; JNK3 inh: 3; SF1 activator: 13; HEK293 NFkB inh: 0

What do the screens show for `Cc1cc(C(=O)N2CCc3ccccc32)n(-c2ccccc2)n1`?
RORA act: 22; JNK3 inh: 0; D1 allo mod: 5.8*; SF1 activator: 12; HEK293 NFkB inh: 16; D1 mod confirm: 10356*; D1 ag no DA: 1556; Isoprot counter: active

What do the screens show for `CCn1c(SCC(=O)Nc2ccccc2N2CCCCC2)nc2c1c(=O)n(C)c(=O)n2C`?
RORA act: -15; JNK3 inh: -2; D1 allo mod: 3.9*; SF1 activator: 3; HEK293 NFkB inh: 9; D1 mod confirm: 6828*; D1 ag no DA: 1584; Isoprot counter: inactive

What do the screens show for `CC(C)OC(=O)CSc1nc2cccnc2n1C1CCCCC1`?
RORA act: -22; JNK3 inh: 11; D1 allo mod: 22*; SF1 activator: -8; HEK293 NFkB inh: -8; D1 mod confirm: 27160*; D1 ag no DA: 1608; Isoprot counter: active

Results for COc1ccc(OCC2CNC(=O)O2)cc1 (stereo not given) ?
RORA act: 8; SF1 activator: -6; HEK293 NFkB inh: -3

What do the screens show for `CCCCOCCCn1cnc2c([nH]c3cc(OC)ccc32)c1=O`?
RORA act: -6; JNK3 inh: 3; D1 allo mod: -0.0042; SF1 activator: 37; HEK293 NFkB inh: 6

Results for COc1ccc(CCN2CCCn3c2nc2c3c(=O)n(Cc3ccccc3F)c(=O)n2C)cc1OC ?
RORA act: 0; JNK3 inh: 7; D1 allo mod: 6.3*; SF1 activator: 10; HEK293 NFkB inh: 6; D1 mod confirm: 17816*; D1 ag no DA: 1740; Isoprot counter: inactive

What do the screens show for `COc1cccc(C(=O)OCn2nnc3ccccc3c2=O)c1`?
RORA act: -20; D1 allo mod: 0.016; SF1 activator: -3; HEK293 NFkB inh: 7

What do the screens show for `COc1ccc(NC(=O)C2CCN(S(=O)(=O)c3cccc4cccnc34)CC2)cc1OC`?
RORA act: -7; JNK3 inh: 3; D1 allo mod: 3.6*; SF1 activator: -2; HEK293 NFkB inh: 15; D1 mod confirm: 13296*; D1 ag no DA: 1648; Isoprot counter: active

How did Cc1ccc2c(c1)c1nc3ccccc3nc1n2CCN1CCOCC1 do in these assays?
RORA act: 2; JNK3 inh: 2; D1 allo mod: 7.7*; SF1 activator: 27; HEK293 NFkB inh: 6; D1 mod confirm: 21896*; D1 ag no DA: 1556; Isoprot counter: active

How did COc1cc(S(=O)(=O)N2CCOCC2)ccc1NC(=O)CSc1nnc(N)s1 do in these assays?
RORA act: -14; JNK3 inh: 11; D1 allo mod: 4.8*; SF1 activator: -5; HEK293 NFkB inh: 10; D1 mod confirm: 5392; Isoprot counter: inactive

Results for CCn1c(=NC(=O)CN2C(=O)CCC2=O)sc2c(OC)ccc(OC)c21 ?
RORA act: -14; JNK3 inh: 2; D1 allo mod: 5.4*; SF1 activator: -4; HEK293 NFkB inh: -2; D1 mod confirm: 11544*; Isoprot counter: inactive
